Compound activity deposited in PubChem BioAssay by The Scripps Research Institute Molecular Screening Center.
HCV core dimer: inhibitors of HCV core protein dimerization, primary screen, biochemical, TR-FRET, high-throughput; TR-FRET GST/Flag-core106 dimerization, 1536-well; inhibition, % at 5 µM; 300,000 tested, 0.33% active; AID 1899, 2009;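 active means inhibition above the mean of all tested compounds plus 3 SD, set per screening campaign, cut at about 45% in these data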
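Assay system: Tagged HCV core106 pair (GST and Flag) | Buffer or medium: KF-containing HEPES buffer, pH 7.45, DTT, CHAPS, BSA | Also added: Eu donor and XL665 acceptor anti-tag antibodies | Dosing: One concentration, 5 µM, in 0.5% DMSO | Timing: 4 h at 22.5 °C | Technique: TR-FRET 671 and 617 nm emission | Repeats: Singlicate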
EBNA-1 inhibitor: EBNA-1 DNA-binding inhibitors, primary screen, biochemical, fluorescence polarization | inhibition, % at 14.8 µM | AID 1950, 2009 | 300,000 tested, 0.34% active; in the data active means inhibition above about 28%
HCV NS3 hel inh: inhibitors of HCV NS3 helicase, primary screen, biochemical, Cy5 molecular beacon fluorescence; inhibition, % at 10.9 µM; 290,000 tested, 0.56% active; Hepatitis C virus NS3 helicase; AID 1800, 2009; NS3 helicase DNA unwinding;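 active means inhibition above the mean of all tested compounds plus 3 SD, set per campaign, cut at about 35% in these data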;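 further: 0% = DMSO wells and 100% = thioflavine S control wells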
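Control set: DMSO versus 110 µM thioflavine S; Material: NS3 helicase fragment of HCV; Measured by: Cy5 fluorescence at 0 and 60 min, beacon hairpin quenching; Read-out basis: percent inhibition from t60/t0 fluorescence ratio; Times: reaction time 60 min, 25 °C; Repeats: single replicate; Compound dosing: single dose, 10.9 µM nominal final, DMSO 0.8% final.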
ZTA counter: blocks Epstein-Barr virus ZTA, an EBNA-1 counter-screen; ZTA-DNA binding, fluorescence polarization; AID 2234; 320,000 tested, 0.15% active; inhibition, % at 11 µM; in the data active means inhibition above about 33%
PP1 inh: PP1-alpha phosphatase inhibitors, primary screen, counter-screen for PP5 inhibitor project, biochemical, fluorescence, OMFP substrate, single point | Serine/threonine-protein phosphatase PP1-alpha catalytic subunit (Homo sapiens), P62136 | AID 2235, 2010 | purified PP1alpha | inhibition, % at 6.7 µM | 320,000 tested, 0.9% active;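 active means inhibition above the mean inhibition of all tested compounds plus 3 SD, computed separately for each screening campaign, cut at about 15% in these data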
Target sequence (P62136 whole entry, looked up): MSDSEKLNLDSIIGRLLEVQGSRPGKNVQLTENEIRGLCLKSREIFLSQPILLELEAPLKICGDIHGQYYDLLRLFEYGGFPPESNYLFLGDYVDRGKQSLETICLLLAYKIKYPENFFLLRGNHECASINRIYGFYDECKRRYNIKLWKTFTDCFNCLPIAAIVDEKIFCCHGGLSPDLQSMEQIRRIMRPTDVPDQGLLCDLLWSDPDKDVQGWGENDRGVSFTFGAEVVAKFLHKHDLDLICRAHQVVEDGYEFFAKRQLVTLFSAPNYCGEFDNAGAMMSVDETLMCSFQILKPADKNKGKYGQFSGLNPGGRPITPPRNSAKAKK
PP1 confirm: PP1 phosphatase inhibitors, confirmation, biochemical, fluorescence, OMFP substrate, triplicate. purified PP1alpha. shares compounds with PP1 inh. inhibition, % at 6.7 µM. 1,900 tested, 52% active;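 active means mean PP1 inhibition above a set limit taken from the earlier primary screen, cut at about 15% in these data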
PP5 inh counter: PP5 phosphatase inhibition by PP1 hits, confirmation, counter-screen for PP1 inhibitor project, biochemical, fluorescence, triplicate. inhibition, % at 6.7 µM. AID 2360, 2010. purified PP5c, OMFP fluorescence. 1,900 tested, 4% active. shares compounds with PP1 inh;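 active means mean PP5 inhibition over triplicate wells above about 9.5% taken from the earlier PP1 screen, limit read from the data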
Numbers without * were called inactive; nt = no result given. Hits are enriched below; roughly 1.9% of the tested compounds scored in any of these assays.

SMILES	HCV core dimer	EBNA-1 inhibitor	HCV NS3 hel inh	ZTA counter	PP1 inh	PP1 confirm	PP5 inh counter
COc1cccc(C2C(C(=O)c3cc4ccccc4o3)=C(O)C(=O)N2CCN2CCOCC2)c1 (stereo not given)	0	-12	8	-7	1	nt	nt
N#CC1=C2Sc3ccccc3N2CCCC1=O	3	6	1	8	56*	-3	-4
COc1nccnc1NS(=O)(=O)c1ccc(N)cc1	nt	nt	2	nt	nt	nt	nt
O=C(NNC(=O)c1cccnc1SCc1cccc([N+](=O)[O-])c1)c1ccccn1	-9	-3	-9	1	20*	19*	-5
O=C(c1cccc(S(=O)(=O)Nc2ccccc2Cl)c1)N1CCC1	-2	-1	nt	7	0	nt	nt
Cc1occc1-c1nnc(SCC(=O)Nc2nccs2)n1Cc1ccco1	0	10	7	-23	30*	-6	-4
O=C(NCC1CCCC(CNC(=O)Nc2ccc(Cl)cn2)C1)Nc1ccc(Cl)cn1 (stereo not given)	20	-6	-21	-13	19*	13	5
O=C1Nc2ccccc2/C1=C/c1cnc(-c2ccccc2)[nH]1	48*	9	-11	27	35*	35*	-1
Cc1[nH]nc2c1C(c1ccsc1C)C(C#N)=C(N)O2 (stereo not given)	-12	-1	0	-6	1	nt	nt
CC(NC(=O)COC(=O)c1ccc2c(=O)n3c(nc2c1)CCCCC3)c1ccccc1 (stereo not given)	nt	nt	nt	14	2	nt	nt
O=C(Nc1nc(-c2ccccn2)cs1)C1CC(=O)N(c2ccc3c(c2)OCCO3)C1 (stereo not given)	41	8	2	0	45*	55*	-2
Cc1ccc(NC(=O)CN2C(=O)N/C(=C/c3ccc(N4CCOCC4)cc3)C2=O)cc1	11	-1	4	-3	8	nt	nt
CCCOc1ccc(C(=O)Nc2ccc(S(=O)(=O)Nc3cc(C)nc(C)n3)cc2)cc1	1	-4	-8	-11	3	nt	nt
Cc1cc(/C=N/NC(N)=S)c(C)n1-c1cccc(Cl)c1	8	5	-2	14	60*	1	1
CC[C@H](C)[C@@H](C(=O)NCCCCCCCCCCC(=O)N1CCN(C(=O)OC(C)(C)C)CC1)n1cc(CCCCCNC(=O)OC(C)(C)C)nn1	9	2	nt	14	0	nt	nt
C#CCn1c(=NC(=O)c2sc3ccccc3c2Cl)sc2cc(S(N)(=O)=O)ccc21	66*	35*	4	4	28*	34*	-5
NS(=O)(=O)c1ccc(N=Nc2ccc(O)c3ncccc23)cc1	-21	7	8	2	51*	37*	-2
O=C(CSc1nc2ccccc2c(=O)n1Cc1ccccc1)Nc1ccc(Br)cc1C(=O)O	17	-12	4	0	20*	15*	4
COc1ccc(C(=O)CSc2nnc(CNc3ccc(C)cc3C)n2Cc2ccco2)cc1	16	-17	-5	-7	23*	8	1
C=CCn1c(SCc2ccc(C(=O)Nc3nccs3)cc2)nnc1-c1ccc(C)c(Cl)c1	17	-4	-27	6	18*	8	0
CCO[C@H]1OC(C(N)=O)=C[C@@H](C(C)(C)C)[C@@H]1CCCO	-14	4	nt	-3	-3	nt	nt
CCCCCCN(C(=O)CCCCCN1C(=O)NC(c2ccc([N+](=O)[O-])cc2)C(C(=O)OCc2ccccc2)=C1C)C(C(=O)NCCCC)c1ccc(OCC(=O)OC)c(C(=O)OC)c1 (stereo not given)	21	-4	nt	4	23*	34*	2
O=C(Nc1cccc(C(=O)N2CCN(c3ccc(F)cc3)CC2)c1)c1ccccc1	-2	-6	-10	-11	0	nt	nt
O=C1CC(c2ccccc2)=NN1c1nc(-c2ccccc2)cs1	17	5	7	-3	20*	4	2
